The source made the active and inactive calls. The calls are words filed in the database; no cut-off is given here.
Assays:
[1] = test system: Rattus norvegicus; experiment: Induction of capillary leakage in Lewis rat Evans blue dye lung leakage model assessed as thorax fluid level at 30 mg/kg, po bid measured after 96 hrs relative to untreated control; assay type: organism-based; set-up: dose 30 mg/kg, route oral; conditions: in vivo
How it was run: (§1)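 Male Lewis rats were gavaged twice daily with vehicle or 30 mg/kg in 30% PEG200/buffer. Evans blue dye (20 mg/2 mL NaCl/kg iv) was given under anesthesia at 5, 23 or 95 h. One hour later the rats were bled, lungs were perfused with saline, dried at 60 °C for 24 h, weighed, and dye was extracted in formamide (24 h, 37 °C). Thoracic fluid volume was also recorded.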

[2] = test system: Rattus norvegicus; experiment: Reduction in peripheral blood lymphocytes in Lewis rat assessed as remaining circulating lymphocytes level at 30 mg/kg, po, qd for 5 days by automated hematology analyzer; assay type: functional
How it was run: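 Male Lewis rats were dosed daily at 30 mg/kg po for 5 days. Blood lymphocytes were counted on an automated hematology analyzer once a day, before the next dose, and expressed relative to the pretreatment baseline.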

[3] = test system: Rattus norvegicus; experiment: Toxicity in stringent Dark Agouti to Lewis rat heterotopic vascular heart allotransplantation model assessed as incidence of histopathological changes at 30 mg/kg, po bid coadministered with 10 mg/kg, bid sotrastaurin by hematoxylin and eosin staining; assay type: organism-based; conditions: in vivo
How it was run: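 DA hearts grafted into rat recipients. Test agent 30 mg/kg po b.i.d. (in PEG200/water, pH 5 with 0.1 M HCl) plus the PKC inhibitor 10 mg/kg po b.i.d. (in D-glucose/PEG400/water/0.1 M HCl), started 3 days before transplantation. The study ended at rejection or a set end point. Grafts were formalin-fixed and paraffin-embedded, and 3 μm sections were stained with H&E and trichrome. Acute cellular rejection (0–3R), vasculopathy and fibrosis were scored; lungs were also examined.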

[4] = test system: Rattus norvegicus; experiment: Toxicity in stringent Dark Agouti to Lewis rat heterotopic vascular heart allotransplantation model assessed as compound tolerance at 30 mg/kg, po bid coadministered with 0.3 mg/kg, qd everolimus; assay type: organism-based; conditions: in vivo
How it was run: (§2)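 DA donor hearts were grafted into Lewis recipients. Treatment started 3 days before transplantation: prodrug 30 mg/kg po b.i.d. (PEG200/water, pH 5) alone or with sotrastaurin 10 mg/kg po b.i.d. or everolimus 0.3 mg/kg po q.d. Grafts were followed to rejection or up to 50 days. Allografts were formalin-fixed, cut at 3 μm, stained with H&E and trichrome, and scored for rejection. Lymphocytes were counted weekly before dosing, and body weight was monitored.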

[5] = test system: Rattus norvegicus; experiment: Toxicity in stringent Dark Agouti to Lewis rat heterotopic vascular heart allotransplantation model assessed as compound tolerance at 30 mg/kg, po bid; assay type: organism-based; set-up: dose 30 mg/kg, route oral; conditions: in vivo; how it was run: as §2
[6] = test system: Rattus norvegicus; experiment: Induction of capillary leakage in Lewis rat Evans blue dye lung leakage model assessed as thorax fluid level at 30 mg/kg, po bid measured after 6 hrs relative to untreated control; assay type: organism-based; set-up: dose 30 mg/kg, route oral; conditions: in vivo; how it was run: as §1
[7] = test system: Rattus norvegicus; experiment: Increase in allograft survival in stringent Dark Agouti to Lewis rat heterotopic vascular heart allotransplantation model assessed as improvement in histological changes at 30 mg/kg, po bid coadministered with 0.3 mg/kg, qd everolimus by hematoxylin and eosin staining; assay type: functional, organism-based; how it was run: as §2
[8] = Drug level in Lewis rat blood at 30 mg/kg, po administered as single dose measured 0.25 hrs post dose; conditions: read-out: Drug uptake
[9] = Stability in pH 1 buffer by UPLC; assay type: physicochemical; conditions: read-out: Stability
[10] = test system: Rattus norvegicus; experiment: Increase in allograft survival in stringent Dark Agouti to Lewis rat heterotopic vascular heart allotransplantation model assessed as allograft mean survival time at 30 mg/kg, po bid coadministered with 0.3 mg/kg, qd everolimus (reference value: 6 days); assay type: functional
[11] = Stability in pH 7.4 buffer assessed as compound hydrolysis measured after 49 hrs by UPLC; assay type: physicochemical; conditions: read-out: Drug degradation
How it was run: (§3)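 The ester was incubated in buffer at pH 7.4 or pH 10. Remaining ester and the hydrolysed carboxylic acid were followed over time by UPLC, at time points out to 82 h.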

[12] = test system: Rattus norvegicus; experiment: Toxicity in stringent Dark Agouti to Lewis rat heterotopic vascular heart allotransplantation model assessed as change in body weight at 30 mg/kg, po bid; assay type: organism-based; set-up: dose 30 mg/kg, route oral; conditions: in vivo; how it was run: as §2
[13] = Stability in pH 7.4 buffer assessed as compound hydrolysis measured after 82 hrs by UPLC; assay type: physicochemical; conditions: pH 7.4, 82 h; how it was run: as §3
[14] = test system: Rattus norvegicus; experiment: Reduction in peripheral blood lymphocytes in stringent Dark Agouti to Lewis rat heterotopic vascular heart allotransplantation model at 30 mg/kg, po bid coadministered with 10 mg/kg, bid sotrastaurin measured post 50 days post transplant relative to untreated control; assay type: functional; set-up: scale not given: the % may be the effect or the level left; how it was run: as §2
[15] = Stability in pH 7.4 buffer assessed as compound hydrolysis measured after 2 hrs by UPLC; assay type: physicochemical; conditions: read-out: Drug degradation; how it was run: as §3
[16] = test system: Rattus norvegicus; experiment: Reduction in peripheral blood lymphocytes in stringent Dark Agouti to Lewis rat heterotopic vascular heart allotransplantation model at 30 mg/kg, po bid coadministered with 0.3 mg/kg, qd everolimus measured post 50 days post transplant relative to untreated control; assay type: functional; set-up: scale not given: the % may be the effect or the level left; how it was run: as §2
[17] = Stability in pH 10 buffer assessed as compound remaining measured after 2 hrs by UPLC; assay type: physicochemical; conditions: read-out: Stability; how it was run: as §3
[18] = test system: Rattus norvegicus; experiment: Induction of capillary leakage in Lewis rat Evans blue dye lung leakage model at 30 mg/kg, po bid measured 24 hrs after 6 hrs relative to untreated control; assay type: organism-based; set-up: dose 30 mg/kg, route oral; conditions: in vivo; how it was run: as §1
[19] = Stability in pH 10 buffer assessed as compound remaining measured after 17 hrs by UPLC; assay type: physicochemical; conditions: pH 10, 17 h; how it was run: as §3
[20] = test system: Rattus norvegicus; experiment: Induction of capillary leakage in Lewis rat Evans blue dye lung leakage model at 30 mg/kg, po bid measured 96 hrs after 6 hrs relative to untreated control; assay type: organism-based; set-up: dose 30 mg/kg, route oral; conditions: in vivo; how it was run: as §1
[21] = test system: Rattus norvegicus; experiment: Induction of capillary leakage in Lewis rat Evans blue dye lung leakage model assessed as thorax fluid level at 30 mg/kg, po bid measured after 24 hrs relative to untreated control; assay type: organism-based; set-up: dose 30 mg/kg, route oral; conditions: in vivo; how it was run: as §1
[22] = Cmax in Lewis rat blood at 30 mg/kg, po administered as single dose measured 8 hrs post dose
[23] = test system: Blood; experiment: Drug level in Lewis rat blood assessed as level of (S)-2-{[3'-(4-Chloro-2,5-dimethylphenylsulfonylamino)-3,5-dimethylbiphenyl-4-carbonyl]methylamino}-4-dimethylaminobutyric Acid Hydrochloride at 30 mg/kg, po administered as single dose measured 24 hrs post dose; conditions: in vivo
[24] = test system: Blood; experiment: Cmax in Lewis rat blood assessed as level of (S)-2-{[3'-(4-Chloro-2,5-dimethylphenylsulfonylamino)-3,5-dimethylbiphenyl-4-carbonyl]methylamino}-4-dimethylaminobutyric Acid Hydrochloride at 30 mg/kg, po administered as single dose measured 8 hrs post dose; conditions: in vivo
[25] = Drug level in Lewis rat blood at 30 mg/kg, po administered as single dose measured 24 hrs post dose; conditions: read-out: Drug uptake
[26] = test system: Rattus norvegicus; experiment: Induction of capillary leakage in Lewis rat Evans blue dye lung leakage model at 30 mg/kg, po bid measured 6 hrs after 6 hrs relative to untreated control; assay type: organism-based; set-up: dose 30 mg/kg, route oral; conditions: in vivo; how it was run: as §1
[27] = test system: Rattus norvegicus; experiment: Increase in allograft survival in stringent Dark Agouti to Lewis rat heterotopic vascular heart allotransplantation model assessed as improvement in histological changes at 30 mg/kg, po bid coadministered with 10 mg/kg, bid sotrastaurin by hematoxylin and eosin staining; assay type: functional, organism-based; how it was run: as §2
[28] = test system: Rattus norvegicus; experiment: Increase in allograft survival in stringent Dark Agouti to Lewis rat heterotopic vascular heart allotransplantation model assessed as allograft mean survival time at 30 mg/kg, po bid (reference value: 6 days); assay type: functional
[29] = Stability in pH 5 buffer by UPLC; assay type: physicochemical

**Q.** What does the source list for `COC(=O)[C@H](CCN(C)C)N(C)C(=O)c1c(C)cc(-c2cccc(NS(=O)(=O)c3cc(C)c(Cl)cc3C)c2)cc1C`?
**A.** Activity [1]: Non-toxic; Activity [2]: 20%; Activity [3]: Non-toxic; Activity [4]: Non-toxic; Activity [5]: Non-toxic; Activity [6]: 1 mL; Activity [7]: Active; concentration at 0.25 h [8]: 146 ng/mL; half-life [9]: > 53 h; MST [10]: >50 days; degraded at 49 h [11]: 85%; Activity [12]: Non-toxic; Stability [13]: Unstable; Activity [14]: 12%; degraded at 2 h [15]: 9%; Activity [16]: 9%; remaining at 2 h [17]: 52%; fold change (FC) [18]: 2.4; Stability [19]: Unstable; fold change (FC) [20]: 2.2; Activity [21]: 2 mL; Cmax [22]: 364 ng/mL; Drug uptake [23]: 5 ng/mL; Cmax [24]: 29 ng/mL; concentration at 24 h [25]: 50 ng/mL; fold change (FC) [26]: 3; Activity [27]: Active; MST [28]: 8 days; Stability [29]: > 53 h
